Assay results from ChEMBL document CHEMBL4400511, “Benzothiopyranoindole- and pyridothiopyranoindole-based antiproliferative agents targeting topoisomerases” (2019).
Activity calls are given as the source filed them. No cut-off for these calls is given here.

Columns and labels:
[1] = system: HeLa; test: Growth inhibition in human HeLa cells after 72 hrs by trypan blue dye-based assay; type: functional
How it was run: (§1)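 Three human tumour lines were used: HeLa (cervix adenocarcinoma), A-431 (epidermoid/squamous carcinoma) and MSTO-211H (biphasic mesothelioma). GI50 is the µM concentration giving 50% cell death relative to the untreated control culture. Ellipticine was run as reference.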

[2] = system: A-431; test: Growth inhibition in human A431 cells after 72 hrs by trypan blue dye-based assay; type: functional; conditions: A-431, 72 h; how it was run: as §1
[3] = system: MSTO-211H; test: Growth inhibition in human MSTO-211H cells after 72 hrs by trypan blue dye-based assay; type: functional; how it was run: as §1
[4] = system: HeLa; test: Induction of apoptosis in human HeLa cells assessed as early apoptotic cells at 20 uM after 18 hrs by Annexin-V-FITC/propidium iodide staining based flow cytometric analysis (reference value: 5.6%); type: functional
How it was run: (§2)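 HeLa cells were incubated 18 h without compound (control) or at 20 and 80 µM. They were stained with FITC-annexin V and propidium iodide and analysed by dual-parameter flow cytometry. Cells were scored as viable, early apoptotic, late apoptotic or necrotic.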

[5] = system: HeLa; test: Induction of apoptosis in human HeLa cells assessed as late apoptotic cells at 20 uM after 18 hrs by Annexin-V-FITC/propidium iodide staining based flow cytometric analysis (reference value: 2.2%); type: functional; how it was run: as §2
[6] = system: HeLa; test: Induction of apoptosis in human HeLa cells assessed as necrotic cells at 20 uM after 18 hrs by Annexin-V-FITC/propidium iodide staining based flow cytometric analysis (reference value: 0.7%); type: functional; how it was run: as §2
[7] = system: HeLa; test: Induction of apoptosis in human HeLa cells assessed as viable cells at 20 uM after 18 hrs by Annexin-V-FITC/propidium iodide staining based flow cytometric analysis (reference value: 91.6%); type: functional; conditions: read-out: Activity; how it was run: as §2
[8] = system: HeLa; test: Induction of apoptosis in human HeLa cells assessed as early apoptotic cells at 80 uM after 18 hrs by Annexin-V-FITC/propidium iodide staining based flow cytometric analysis (reference value: 5.6%); type: functional; how it was run: as §2
[9] = system: HeLa; test: Induction of apoptosis in human HeLa cells assessed as late apoptotic cells at 80 uM after 18 hrs by Annexin-V-FITC/propidium iodide staining based flow cytometric analysis (reference value: 2.2%); type: functional; how it was run: as §2
[10] = system: HeLa; test: Induction of apoptosis in human HeLa cells assessed as necrotic cells at 80 uM after 18 hrs by Annexin-V-FITC/propidium iodide staining based flow cytometric analysis (reference value: 0.7%); type: functional; how it was run: as §2
[11] = system: HeLa; test: Induction of apoptosis in human HeLa cells assessed as viable cells at 80 uM after 18 hrs by Annexin-V-FITC/propidium iodide staining based flow cytometric analysis (reference value: 91.6%); type: functional; conditions: read-out: Activity; how it was run: as §2
[12] = system: Salmon testes DNA; test: Binding affinity to salmon DNA at compound to DNA ratio of 0.02 to 0.04 by linear flow dichroism analysis; type: nucleic-acid assay; conditions: Salmonidae
[13] = target: DNA topoisomerase 2-alpha (Homo sapiens) (UniProt P11388); test: Inhibition of recombinant human topoisomerase 2alpha assessed as decrease in relaxation of supercoiled pBR322 DNA after 60 mins by ethidium bromide staining based agarose gel electrophoresis method
Chain of DNA topoisomerase 2-alpha (Homo sapiens) (P11388 whole entry): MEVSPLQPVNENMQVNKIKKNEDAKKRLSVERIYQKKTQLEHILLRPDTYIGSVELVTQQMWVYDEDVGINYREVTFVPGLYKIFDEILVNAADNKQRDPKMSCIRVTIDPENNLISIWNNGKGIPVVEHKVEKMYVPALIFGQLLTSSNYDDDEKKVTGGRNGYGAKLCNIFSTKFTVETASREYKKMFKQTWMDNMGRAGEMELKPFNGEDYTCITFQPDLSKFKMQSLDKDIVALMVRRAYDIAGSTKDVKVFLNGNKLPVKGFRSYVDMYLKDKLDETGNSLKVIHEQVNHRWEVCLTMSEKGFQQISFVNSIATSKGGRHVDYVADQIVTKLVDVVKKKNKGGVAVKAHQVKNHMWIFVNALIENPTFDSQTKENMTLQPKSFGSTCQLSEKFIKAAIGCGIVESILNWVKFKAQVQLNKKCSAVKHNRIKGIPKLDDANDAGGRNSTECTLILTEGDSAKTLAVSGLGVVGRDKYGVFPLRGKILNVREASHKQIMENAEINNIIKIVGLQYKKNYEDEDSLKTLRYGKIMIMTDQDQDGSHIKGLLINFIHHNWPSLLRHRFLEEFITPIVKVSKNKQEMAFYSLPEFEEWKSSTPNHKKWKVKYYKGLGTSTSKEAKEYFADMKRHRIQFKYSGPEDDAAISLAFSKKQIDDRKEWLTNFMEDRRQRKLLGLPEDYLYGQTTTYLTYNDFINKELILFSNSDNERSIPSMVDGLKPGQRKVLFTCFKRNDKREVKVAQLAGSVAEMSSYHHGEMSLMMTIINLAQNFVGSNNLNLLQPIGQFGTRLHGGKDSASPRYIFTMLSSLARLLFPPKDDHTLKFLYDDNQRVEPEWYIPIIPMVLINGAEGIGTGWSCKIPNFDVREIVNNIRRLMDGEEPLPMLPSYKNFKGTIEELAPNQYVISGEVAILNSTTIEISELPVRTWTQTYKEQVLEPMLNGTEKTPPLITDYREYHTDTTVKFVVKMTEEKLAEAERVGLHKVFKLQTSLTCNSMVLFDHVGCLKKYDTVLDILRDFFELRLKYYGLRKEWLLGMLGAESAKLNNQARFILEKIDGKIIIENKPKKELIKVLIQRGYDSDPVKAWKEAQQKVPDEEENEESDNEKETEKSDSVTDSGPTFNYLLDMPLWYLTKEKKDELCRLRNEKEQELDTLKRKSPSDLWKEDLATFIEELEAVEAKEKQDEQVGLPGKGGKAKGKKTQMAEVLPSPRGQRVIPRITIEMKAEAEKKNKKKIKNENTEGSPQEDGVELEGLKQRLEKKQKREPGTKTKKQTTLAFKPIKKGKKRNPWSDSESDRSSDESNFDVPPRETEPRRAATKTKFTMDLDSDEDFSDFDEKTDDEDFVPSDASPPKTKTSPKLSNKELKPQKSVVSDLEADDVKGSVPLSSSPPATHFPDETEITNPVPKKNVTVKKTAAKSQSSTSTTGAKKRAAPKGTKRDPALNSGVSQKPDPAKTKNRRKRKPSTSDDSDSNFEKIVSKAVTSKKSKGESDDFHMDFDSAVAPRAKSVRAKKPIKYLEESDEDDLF
How it was run: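 Topo II was incubated with supercoiled pBR322 DNA, with or without compound at a series of µM concentrations. Read-out is topoisomer formation from supercoiled DNA on a gel. Reference is 10 µM m-AMSA.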

[14] = target: T1, DNA topoisomerase 1 (Homo sapiens) (UniProt P11387); test: Inhibition of recombinant human topoisomerase 1 assessed as decrease in relaxation of supercoiled pBR322 DNA after 60 mins by ethidium bromide staining based agarose gel electrophoresis method
T1 sequence (whole entry): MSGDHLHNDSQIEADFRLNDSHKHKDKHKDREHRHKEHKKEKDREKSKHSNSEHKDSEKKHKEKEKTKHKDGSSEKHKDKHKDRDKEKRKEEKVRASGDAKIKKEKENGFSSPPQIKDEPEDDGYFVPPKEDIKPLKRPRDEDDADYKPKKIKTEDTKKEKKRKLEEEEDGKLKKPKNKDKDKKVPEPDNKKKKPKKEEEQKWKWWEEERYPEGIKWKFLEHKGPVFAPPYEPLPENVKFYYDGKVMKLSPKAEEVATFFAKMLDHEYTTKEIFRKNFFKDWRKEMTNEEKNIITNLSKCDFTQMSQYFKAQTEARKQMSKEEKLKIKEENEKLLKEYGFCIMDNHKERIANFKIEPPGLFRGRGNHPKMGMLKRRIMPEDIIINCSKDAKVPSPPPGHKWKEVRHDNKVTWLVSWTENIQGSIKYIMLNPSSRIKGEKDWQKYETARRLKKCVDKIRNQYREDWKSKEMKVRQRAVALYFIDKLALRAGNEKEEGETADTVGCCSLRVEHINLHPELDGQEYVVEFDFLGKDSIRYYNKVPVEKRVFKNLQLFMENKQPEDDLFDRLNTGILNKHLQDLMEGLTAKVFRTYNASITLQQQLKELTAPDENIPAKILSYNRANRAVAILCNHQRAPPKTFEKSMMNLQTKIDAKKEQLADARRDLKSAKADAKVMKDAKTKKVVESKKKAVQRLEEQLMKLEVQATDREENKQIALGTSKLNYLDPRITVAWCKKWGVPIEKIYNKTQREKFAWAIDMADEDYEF
How it was run: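 Human recombinant Topo I was incubated with supercoiled pBR322 DNA, with or without compound at a series of µM concentrations. Read-out is the number of relaxed topoisomers formed.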

[15] = target: DNA topoisomerase 2-alpha (Homo sapiens) (UniProt P11388); test: Poison activity at recombinant human topoisomerase-2 assessed as stabilization of covalent topo-2-DNA cleavage complex by measuring linear DNA formation up to 50 uM using supercoiled pBR322 DNA as substrate after 60 mins by agarose gel electrophoresis method
How it was run: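 Cleavable-complex assay: supercoiled pBR322 DNA was incubated with Topo II, with or without compound at a series of µM concentrations. Enzyme-mediated linear DNA marks cleavage-complex stabilisation. Reference poison is 10 µM m-AMSA.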

[16] = target: T1, DNA topoisomerase 1 (Homo sapiens); test: Poison activity at recombinant human topoisomerase-1 assessed as stabilization of covalent topo-1-DNA cleavage complex by measuring nicked DNA formation using supercoiled pBR322 DNA as substrate after 60 mins by agarose gel electrophoresis method
How it was run: (§3)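 Cleavable-complex assay: supercoiled pBR322 DNA was incubated with Topo I, with or without compound at a series of µM concentrations. Nicked DNA formation marks covalent complex stabilisation. Reference is 0.5 µM camptothecin.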

[17] = target: T1, DNA topoisomerase 1 (Homo sapiens); test: Poison activity at recombinant human topoisomerase-1 assessed as stabilization of covalent topo-1-DNA cleavage complex by measuring nicked DNA formation at 0.5 to 50 uM using supercoiled pBR322 DNA as substrate after 60 mins by agarose gel electrophoresis method; how it was run: as §3

COc1cc2c3sc4ccccc4c(=O)c3n(CCN(C)C)c2cc1OC
GI50 [1]: 820 nM
GI50 [2]: 330 nM
GI50 [3]: 310 nM
Activity [4]: 8.6%
Activity [5]: 2.7%
Activity [6]: 2%
viability at 20 µM [7]: 86.7%
Activity [8]: 31.5%
Activity [9]: 17%
Activity [10]: 7.7%
viability at 80 µM [11]: 43.8%
Activity [12]: Active
inhibition [13]: Dose-dependent effect
inhibition [14]: Dose-dependent effect
Activity [15]: inactive
Activity [16]: Dose-dependent effect
Activity [17]: Active
